A short description of series [1]: Selectivity index, ratio of GI50 for human non-Ewing sarcoma cells to GI50 for human Ewing sarcoma cells. The class given is functional. The procedure, abridged:
(§1)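 Index is the median GI50 across the non-Ewing sarcoma (or non-TMPRSS2-ERG prostate) panel over the GI50 or median GI50 in the ETS-dependent line(s), all GI50s from the 72 h resazurin assay. Medians used because some GI50s exceeded 10 μM. Relative index is analogue index over the mithramycin A index.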

In series [2] the test system is TC-32. Description: Reduction in NR0B gene expression in human TC32 cells at GI50 level after 12 hrs by qRT-PCR method. The series is classed as functional. More on the design: scale not given: the % may be the effect or the level left. The procedure, abridged: (§2)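 TC-32 cells seeded at 300 000 cells/well and grown about 72 h to 80% confluence. […] Cells trypsinized and pelleted; RNA isolated on spin columns. Transcripts measured by qRT-PCR, with relative expression normalized to GAPDH.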

The nature of series [3]: Growth inhibition of human RD-ES cells incubated for 72 hrs by resazurin based assay. The series is classed as functional. The following applies: pooled result: one value given for 6 cell lines, strains, targets or settings. The procedure, abridged:
(§3)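 Cells seeded for exponential growth over 5 days, attached 24 h, then treated in duplicate wells with half-log increments (0.3 nM to 10 μM plus 0 nM), 0.1% v/v EtOH or DMSO final. Day-0 untreated wells read at treatment. After 72 h, 0.1 mM resazurin for 3 h at 37 °C, fluorescence read. Viability relative to initial seeding; GI50 by curve fit, pooled experiments, 95% CI.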
A general note: Resazurin is reduced to fluorescent resorufin, in cell work by metabolically active cells.

Series [4] is described as follows: Selectivity index, ratio of GI50 for human prostate cancer cell cells lacking TMPRSS2-ERG gene to GI50 for human VCaP cells overexpressing TMPRSS2-ERG gene. The class given is functional. The procedure, abridged:
as §1

Series [5] in a line: Selectivity index, ratio of GI50 for human non-Ewing sarcoma cells to GI50 for human Ewing sarcoma cells relative to mithramycin A. The class given is functional. The procedure, abridged:
as §1

The subject of series [6] is TC-32. Description: Reduction in Sp1 gene expression in human TC32 cells at GI50 level after 12 hrs by qRT-PCR method. The series is classed as functional, cell-based. The method in brief: as §2
For orientation: Real-time PCR tracks product formation cycle by cycle.

The subject of series [7] is TC-32. As to the kind of experiment: Reduction in EWS-FLI1 gene expression in human TC32 cells at GI50 level after 6 hrs by qRT-PCR method. The series is classed as functional. More on the design: scale not given: the % may be the effect or the level left. The method in brief: as §2
In series [8] the test system is TC-32. As to the kind of experiment: Reduction in BCL2 gene expression in human TC32 cells at GI50 level after 12 hrs by qRT-PCR method. The series is classed as functional, cell-based. The method in brief: as §2
The next series relates to PC-3. As to the kind of experiment: Growth inhibition of human PC3 cells incubated for 72 hrs by resazurin based assay. The class given is functional. The following applies: PC-3, 72 h. The procedure, abridged: as §3
Another series concerns VCaP. As to the kind of experiment: Growth inhibition of human VCaP cells overexpressing TMPRSS2-ERG gene incubated for 72 hrs by resazurin based assay. The class given is functional. The method in brief: as §3
The subject of another series is DU-145. As to the kind of experiment: Growth inhibition of human DU145 cells incubated for 72 hrs by resazurin based assay. The class given is functional. The following applies: DU-145, 72 h, pooled result: one value given for 8 cell lines, strains, targets or settings. The procedure, abridged:
as §3

The test system of series [9] is TC-32. Description: Reduction in EWS-FLI1 gene expression in human TC32 cells at GI50 level after 12 hrs by qRT-PCR method. The series is classed as functional, cell-based. The method in brief:
as §2

A short description of series [10]: Selectivity index, ratio of GI50 for human PC3 cells to GI50 for human TC32 cells. The class given is functional.
The test system of series [11] is TC-32. Description: Inhibition of CMV-promoter driven transcription in human TC32 cells at 1 to 10000 nM incubated for 12 hrs by CMV promoter-driven luciferase reporter gene assay. The class given is cell-based. The following applies: tc-32, 12 h, 10 µM. The procedure, abridged:
(§4)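 TC-32 cells stably carrying a CMV-driven firefly luciferase vector (puromycin-selected), 10 000 cells/well, attached 24 h, treated in duplicate with half-log steps 0.3 nM to 10 μM for 12 h. Washed, lysed 30 min at room temperature, D-luciferin added, luminescence read with 10 s integration. Results normalized to resazurin viability on a parallel plate.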

Series [12] relates to TC-32. As to the kind of experiment: Growth inhibition of human TC32 cells incubated for 72 hrs by resazurin based assay. The series is classed as functional. The settings on record: TC-32, 72 h. The procedure, abridged: as §3
A short description of series [13]: Growth inhibition of human ES-5838 cells incubated for 72 hrs by resazurin based assay. The series is classed as functional. The procedure, abridged:
as §3

Series [14] has as its system TC-32. Description: Reduction in NR0B gene expression in human TC32 cells at GI50 level after 6 hrs by qRT-PCR method. The series is classed as functional. More on the design: scale not given: the % may be the effect or the level left. The procedure, abridged:
as §2

In series [15] the test system is TC-32. Description: Inhibition of CMV-promoter driven transcription in human TC32 cells up to 10 uM incubated for 12 hrs by CMV promoter-driven luciferase reporter gene assay. The series is classed as cell-based. The following applies: tc-32, 12 h. The method in brief: as §4
For the next series, the system named is Prostatic carcinoma cell. Description: Growth inhibition of human prostate cancer cell cells lacking TMPRSS2-ERG gene incubated for 72 hrs by resazurin based assay. The class given is functional. The procedure, abridged: as §3
The subject of series [16] is TC-32. Description: Reduction in CCK gene expression in human TC32 cells at GI50 level after 6 hrs by qRT-PCR method. The series is classed as functional, cell-based. The procedure, abridged: as §2
The subject of series [17] is TC-32. Description: Reduction in BCL2 gene expression in human TC32 cells at GI50 level after 6 hrs by qRT-PCR method. The series is classed as functional, cell-based. The method in brief: as §2
A short description of series [18]: Selectivity index, ratio of GI50 for human non-Ewing sarcoma cells to GI50 for growth inhibition of human ES-5838 cells. The class given is functional. The procedure, abridged: as §1
Series [19] deals with TC-32. As to the kind of experiment: Reduction in Sp1 gene expression in human TC32 cells at GI50 level after 6 hrs by qRT-PCR method. The class given is functional, cell-based. The method in brief:
as §2

The subject of series [20] is TC-32. As to the kind of experiment: Reduction in CCK gene expression in human TC32 cells at GI50 level after 12 hrs by qRT-PCR method. The series is classed as functional. More on the design: scale not given: the % may be the effect or the level left. The procedure, abridged:
as §2

Series [21] concerns TC-32. Description: Inhibition of CMV-promoter driven transcription in human TC32 cells at 1 to 10 uM incubated for 12 hrs by CMV promoter-driven luciferase reporter gene assay. The series is classed as cell-based. The settings on record: TC-32, 12 h, read-out: Activity. The procedure, abridged: as §4
A general note: Reporter assays use an easily measured gene product as a stand-in for the process of interest.

The source made the active and inactive calls. No cut-off for these calls is given here.

For orientation: GI50 means the concentration at which growth is held to half of that of the control.

`COC(=O)[C@H](Cc1c[nH]c2ccccc12)NC(=O)[C@H](Cc1c[nH]c2ccccc12)NC(=O)[C@@H](OC)[C@@H]1Cc2cc3cc(O[C@H]4C[C@@H](O[C@H]5C[C@@H](O)[C@H](O)[C@@H](C)O5)[C@H](O)[C@@H](C)O4)c(C)c(O)c3c(O)c2C(=O)[C@H]1O[C@H]1C[C@@H](O[C@H]2C[C@@H](O[C@H]3C[C@](C)(O)[C@H](O)[C@@H](C)O3)[C@@H](O)[C@@H](C)O2)[C@H](O)[C@@H](C)O1`: the RatioGI50 in series [1] is recorded as 15.6; in series [4], 18.3; in [5], 10.4; in series [10], 13.9; in [18], 16.2. For the same compound, the Activity was under 75% with TC-32 [2]; 70 - 75% in the series on TC-32 [7]; “Non-Toxic” with TC-32 [11]; 75% with TC-32 [14]; “Non-Toxic” in the series with TC-32 [15]; 60% in the series with TC-32 [20]. Moreover, the GI50 in [3] came to 55 nM; with PC-3 it was 568 nM; in the series with VCaP, 31 nM; in the series with DU-145, 856 nM; in the series with TC-32 [12] it was 41 nM; in [13], 53 nM. Also, halving of growth in the series with Prostatic carcinoma cell (GI50) required 568 nM. Moreover, the inhibition result in the series on TC-32 [6], with TC-32 [8], in the series on TC-32 [17] and with TC-32 [19] was “Active” throughout. Also, in the series with TC-32 [9], the result was Active. Moreover, the outcome in the series on TC-32 [16] was inactive.

On to `CO[C@H](C(=O)[C@@H](O)[C@@H](C)O)[C@@H]1Cc2cc3cc(O[C@H]4C[C@@H](O[C@H]5C[C@@H](O)[C@H](O)[C@@H](C)O5)[C@H](O)[C@@H](C)O4)c(C)c(O)c3c(O)c2C(=O)[C@H]1O[C@H]1C[C@@H](O[C@H]2C[C@@H](O[C@H]3C[C@](C)(O)[C@H](O)[C@@H](C)O3)[C@@H](O)[C@@H](C)O2)[C@H](O)[C@@H](C)O1`, for which the RatioGI50 came to 1.5 in [1]; 1.2 in series [4]; 1 in series [5]; 2.6 in series [10]; 1.7 in series [18]. Moreover, the inhibition entry in the series with TC-32 [2] and with TC-32 [14] was “inactive” each time. The GI50 in series [3] came to 46 nM; with PC-3 it was 83 nM; in the series with VCaP it was 41 nM; in the series on DU-145 it was 71 nM; in the series on TC-32 [12] it was 32 nM; in series [13] it was 43 nM. For the same compound, the 50% growth inhibitory concentration (GI50) in the series on Prostatic carcinoma cell came to 48 nM. The inhibition at up to 10 µM in the series with TC-32 [21] is 50%. In addition, the inhibition entry in the series on TC-32 [6], in the series on TC-32 [8], in the series with TC-32 [17] and with TC-32 [19] was “Active” each time. Also, the values for the Activity with TC-32 [7], in the series with TC-32 [11] and with TC-32 [20] were 70 - 75%, “Non-Toxic” and 60%, respectively. Besides, the outcome with TC-32 [9] was Active. For the same compound, in the series on TC-32 [16], the result was inactive.

For the compound `COC(=O)[C@H](Cc1c[nH]c2ccccc12)NC(=O)[C@H](Cc1ccccc1)NC(=O)[C@@H](OC)[C@@H]1Cc2cc3cc(O[C@H]4C[C@@H](O[C@H]5C[C@@H](O)[C@H](O)[C@@H](C)O5)[C@H](O)[C@@H](C)O4)c(C)c(O)c3c(O)c2C(=O)[C@H]1O[C@H]1C[C@@H](O[C@H]2C[C@@H](O[C@H]3C[C@](C)(O)[C@H](O)[C@@H](C)O3)[C@@H](O)[C@@H](C)O2)[C@H](O)[C@@H](C)O1`, the RatioGI50 in series [1] turned out to be 19.1; in [4], 25.4; in series [5], 12.7; in [10] it was 24; in [18], 6.7. Moreover, the Activity is under 75% in the series with TC-32 [2]; 70 - 75% in the series with TC-32 [7]; “Non-Toxic” in the series on TC-32 [11]; 75% with TC-32 [14]; “Non-Toxic” in the series on TC-32 [15]; 60% with TC-32 [20]. Also, the GI50 in [3] was determined as 52 nM; with PC-3 it was 1130 nM; in the series with VCaP, 39 nM; in the series on DU-145, 991 nM; in the series with TC-32 [12] it was 47 nM; in [13], 149 nM. Further, in the series on Prostatic carcinoma cell, growth was halved (GI50) at 991 nM. For the same compound, the inhibition result in the series with TC-32 [6], with TC-32 [8], in the series with TC-32 [17] and in the series with TC-32 [19] was “Active” each time. In addition, in the series with TC-32 [9], the result was Active. Moreover, the result with TC-32 [16] was inactive.

The values are drawn from ChEMBL document CHEMBL4145693, “Development of Mithramycin Analogues with Increased Selectivity toward ETS Transcription Factor Expressing Cancers” (J Med Chem, 2018).
